Assay results reported in ChEMBL document CHEMBL3817796, “Discovery of Novel 15-Lipoxygenase Activators To Shift the Human Arachidonic Acid Metabolic Network toward Inflammation Resolution” (J Med Chem, 2016).
Calls of active or inactive are those of the source. The rule behind the calls is not given here.

Experiments:
[1] = molecular target: T1, Prostaglandin G/H synthase 2 (Homo sapiens) (UniProt P35354); test: Activation of COX2 (unknown origin) assessed as PGG2 to PGH2 conversion by measuring N,N,N',N'-tetramethyl-p-phenylenediamine oxidation at 100 uM by spectrophotometry
T1 sequence (whole entry): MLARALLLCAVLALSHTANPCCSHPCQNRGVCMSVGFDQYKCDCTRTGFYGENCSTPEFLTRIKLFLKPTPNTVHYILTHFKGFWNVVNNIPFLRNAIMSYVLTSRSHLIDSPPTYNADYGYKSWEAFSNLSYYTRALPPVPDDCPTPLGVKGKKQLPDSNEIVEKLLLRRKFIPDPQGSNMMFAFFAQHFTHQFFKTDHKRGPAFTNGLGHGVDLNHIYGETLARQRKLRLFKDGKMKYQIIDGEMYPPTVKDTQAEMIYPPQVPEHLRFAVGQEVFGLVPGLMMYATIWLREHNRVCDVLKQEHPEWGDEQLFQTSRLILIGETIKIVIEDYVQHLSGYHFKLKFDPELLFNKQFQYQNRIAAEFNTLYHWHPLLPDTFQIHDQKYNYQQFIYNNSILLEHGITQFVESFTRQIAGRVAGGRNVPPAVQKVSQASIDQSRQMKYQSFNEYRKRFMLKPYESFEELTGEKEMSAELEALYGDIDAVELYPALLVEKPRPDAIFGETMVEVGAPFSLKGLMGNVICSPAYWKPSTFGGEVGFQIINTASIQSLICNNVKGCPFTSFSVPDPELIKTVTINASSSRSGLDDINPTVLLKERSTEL

[2] = molecular target: Prostaglandin G/H synthase 1 (Homo sapiens) (UniProt P23219); test: Inhibition of COX1 (unknown origin) assessed as reduction in PGG2 to PGH2 conversion by measuring N,N,N',N'-tetramethyl-p-phenylenediamine oxidation at 100 uM by spectrophotometry
Sequence of Prostaglandin G/H synthase 1 (Homo sapiens) (P23219 whole entry): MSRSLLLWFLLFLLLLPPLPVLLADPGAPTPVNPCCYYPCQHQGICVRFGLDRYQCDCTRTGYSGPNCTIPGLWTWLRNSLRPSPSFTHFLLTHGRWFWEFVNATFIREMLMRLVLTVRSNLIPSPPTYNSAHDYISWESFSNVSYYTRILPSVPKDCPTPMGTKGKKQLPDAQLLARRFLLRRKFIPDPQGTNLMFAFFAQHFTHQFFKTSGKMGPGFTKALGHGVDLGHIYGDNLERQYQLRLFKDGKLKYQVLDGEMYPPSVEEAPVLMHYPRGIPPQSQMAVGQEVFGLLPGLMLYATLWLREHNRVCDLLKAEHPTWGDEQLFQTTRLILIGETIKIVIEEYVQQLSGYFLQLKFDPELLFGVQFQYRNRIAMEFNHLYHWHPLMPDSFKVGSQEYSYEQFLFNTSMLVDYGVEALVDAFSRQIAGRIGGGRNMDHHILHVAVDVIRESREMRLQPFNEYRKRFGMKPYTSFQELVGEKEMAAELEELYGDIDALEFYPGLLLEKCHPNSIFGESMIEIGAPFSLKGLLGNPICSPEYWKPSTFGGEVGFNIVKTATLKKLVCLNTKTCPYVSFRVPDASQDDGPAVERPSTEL

[3] = molecular target: T2, Polyunsaturated fatty acid lipoxygenase ALOX15 (Homo sapiens) (UniProt P16050); test: Activation of 15-LOX in human whole blood assessed as 5-HETE production at 100 uM pre-incubated for 20 mins before stimulation with LPS and A23187 for 120 mins in presence of 2 uM 5-LOX inhibitor Zileuton by LC-MS/MS method; format: tissue-based
T2 sequence (whole entry): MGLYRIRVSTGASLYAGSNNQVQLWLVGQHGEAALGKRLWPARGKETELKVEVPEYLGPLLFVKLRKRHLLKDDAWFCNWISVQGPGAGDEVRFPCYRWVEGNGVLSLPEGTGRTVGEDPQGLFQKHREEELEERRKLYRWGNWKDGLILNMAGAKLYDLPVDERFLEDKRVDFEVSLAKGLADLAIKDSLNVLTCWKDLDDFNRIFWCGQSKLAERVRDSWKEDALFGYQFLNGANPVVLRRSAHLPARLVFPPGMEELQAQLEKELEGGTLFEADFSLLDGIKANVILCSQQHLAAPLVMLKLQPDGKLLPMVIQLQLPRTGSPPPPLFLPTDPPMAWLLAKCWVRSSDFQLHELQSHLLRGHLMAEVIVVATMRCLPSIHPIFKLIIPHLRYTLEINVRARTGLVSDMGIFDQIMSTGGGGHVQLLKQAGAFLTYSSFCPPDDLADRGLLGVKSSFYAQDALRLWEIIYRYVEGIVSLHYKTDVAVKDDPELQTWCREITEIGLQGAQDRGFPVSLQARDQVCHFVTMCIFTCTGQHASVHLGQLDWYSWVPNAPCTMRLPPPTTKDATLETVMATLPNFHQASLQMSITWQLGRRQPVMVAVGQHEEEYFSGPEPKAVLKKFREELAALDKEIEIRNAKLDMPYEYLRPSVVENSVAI
Method in brief: (§1)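 Human blood preincubated 20 min at 37 °C with DMSO vehicle or compound in DMSO. LPS added at 100 μg/mL for 24 h at 37 °C, then A23187 at 20 μg/mL final. Samples frozen in liquid nitrogen at time points, lysed by freeze–thaw, with PGB2 internal standard. Analysed by C18 LC-MRM MS, negative ion. Change = control-normalized concentration minus 1, ×100%; 120 min value from AUC.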

[4] = molecular target: T3, Leukotriene A-4 hydrolase (Homo sapiens) (UniProt P09960); test: Inhibition of LTA4H hydrolase activity (unknown origin) assessed as reduction in LTB4 formation at 100 uM by enzyme linked immunosorbent assay
T3 sequence (whole entry): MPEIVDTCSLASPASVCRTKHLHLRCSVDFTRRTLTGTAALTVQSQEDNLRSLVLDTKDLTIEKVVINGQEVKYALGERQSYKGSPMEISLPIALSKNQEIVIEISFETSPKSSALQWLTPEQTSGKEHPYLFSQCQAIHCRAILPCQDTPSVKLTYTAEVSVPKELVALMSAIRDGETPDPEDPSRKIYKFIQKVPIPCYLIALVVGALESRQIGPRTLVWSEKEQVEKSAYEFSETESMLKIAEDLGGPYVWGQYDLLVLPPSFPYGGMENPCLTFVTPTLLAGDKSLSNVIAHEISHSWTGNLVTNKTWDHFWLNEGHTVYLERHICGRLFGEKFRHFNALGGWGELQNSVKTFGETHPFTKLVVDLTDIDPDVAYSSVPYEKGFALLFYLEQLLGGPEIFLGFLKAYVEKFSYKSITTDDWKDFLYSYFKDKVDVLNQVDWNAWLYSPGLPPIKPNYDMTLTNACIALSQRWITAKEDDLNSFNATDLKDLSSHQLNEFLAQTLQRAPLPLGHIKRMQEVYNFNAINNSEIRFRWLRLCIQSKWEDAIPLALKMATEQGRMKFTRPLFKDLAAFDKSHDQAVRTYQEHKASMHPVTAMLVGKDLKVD
Method in brief: (§2)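 LTA4H hydrolase activity read as LTB4 formation by ELISA. Compound handled as in the 15-LOX assay.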

[5] = molecular target: T2, Polyunsaturated fatty acid lipoxygenase ALOX15 (Homo sapiens); test: Activation of 15-LOX in human whole blood assessed as increase in 13-HODE production at 100 uM pre-incubated for 20 mins before stimulation with LPS and A23187 for 120 mins in presence of 2 uM […] inhibitor Zileuton by LC-MS/MS method; format: tissue-based; method in brief: as §1
[6] = molecular target: T4, Prostaglandin E synthase (Homo sapiens) (UniProt O14684); test: Inhibition of mPGES-1 (unknown origin) assessed as reduction in conversion of PGH2 to PGE2 at 100 uM by EIA method
T4 sequence (whole entry): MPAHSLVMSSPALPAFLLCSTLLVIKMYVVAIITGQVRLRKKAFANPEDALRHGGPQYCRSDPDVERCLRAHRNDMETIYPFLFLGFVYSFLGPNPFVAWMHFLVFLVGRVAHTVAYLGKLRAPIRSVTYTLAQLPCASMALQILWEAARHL
Method in brief: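 mPGES-1 activity taken as conversion of PGH2 to PGE2, with PGE2 measured by EIA. Compound handled as in the 15-LOX assay.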

[7] = molecular target: T2, Polyunsaturated fatty acid lipoxygenase ALOX15 (Homo sapiens); test: Activation of 15-LOX in human whole blood assessed as reduction in TXB2 production at 100 uM pre-incubated for 20 mins before stimulation with LPS and A23187 for 120 mins in presence of 2 uM 5-LOX inhibitor Zileuton by LC-MS/MS method; format: tissue-based; method in brief: as §1
[8] = molecular target: T3, Leukotriene A-4 hydrolase (Homo sapiens); test: Activation of LTA4H hydrolase activity (unknown origin) assessed as LTB4 formation at 100 uM by enzyme linked immunosorbent assay; method in brief: as §2

Activity [1]: < 5%
inhibition [2]: < 5%
Activity [3]: 59%
inhibition [4]: < 5%
Activity [5]: Active
inhibition [6]: 63%
Activity [7]: Active
Activity [8]: < 5%
SMILES: CN1CCN(CC(=O)N2N=C3/C(=C/c4ccccc4)CCCC3C2c2ccccc2)CC1 (stereo not drawn)
